Bioassay records deposited in PubChem BioAssay by several laboratories.
An excerpt weighted towards active compounds, which were near 4% of everything screened.
SENP1 inh – human SENP1 catalytic domain inhibitors, primary screen, biochemical, FRET, uHTS; 360,000 compounds, 0.21% hits; AID 624204, 2012; inhibition, % at 10 µM; recombinant SENP1 catalytic domain, CyPet-SUMO1-YPet FRET cleavage;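 active = inhibition at least 30% at 10 µM, raw YFP signal under a set limit, fluorescence ratio 0.5 to 1.5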
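material = recombinant human SENP1 catalytic domain, His6-tagged | quantity = 20 pM enzyme | reagent = 25 nM SUMO1 FRET substrate | compound dosing = 10 µM single point, 0.5% DMSO | timing = 50 min enzyme reaction, room temperature, light-protected | detection = FRET, CFP and YFP emission | control set = no-enzyme low, enzyme-DMSO high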
GRIN3A LBD mod – binders of NR3A ligand-binding domain, primary screen, biophysical, differential scanning fluorimetry, uHTS; Tm shift relative to glycine control, % at 25 µM; NR3A LBD differential scanning fluorimetry, Tm shift; 0% = protein alone, 100% = glycine-bound protein; 340,000 compounds, 2.5% hits; Glutamate receptor ionotropic, NMDA 3A (GRIN3A) ligand-binding domain;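 active = melting temperature shift of at least 10% of the positive control shift, at one fixed dose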
hiPSC survival – enhancers of single-cell hiPSC survival, primary screen, ATPlite luminescence | 360,000 compounds, 0.044% hits | 100% = ROCK inhibitor wells, 0% = DMSO | survival enhancement, % at 20 µM; in the data active = survival enhancement above about 18%;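 also: cells exposed to compounds for 16 hours before the ATP read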
FAS-TE inh – FAS thioesterase domain inhibitors, primary screen, biochemical, fluorescence intensity, uHTS; 360,000 compounds, 0.67% hits; recombinant FAS-TE, OMFH fluorogenic substrate, fluorescence endpoint; AID 602261, 2012; Fatty acid synthase (Homo sapiens), P49327; inhibition, % at 15 µM;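 active = compounds whose normalised, plate-corrected inhibition of enzyme fluorescence in the single-dose primary screen is 50% or more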
Target sequence (P49327 whole entry, looked up, the tested form may be a part): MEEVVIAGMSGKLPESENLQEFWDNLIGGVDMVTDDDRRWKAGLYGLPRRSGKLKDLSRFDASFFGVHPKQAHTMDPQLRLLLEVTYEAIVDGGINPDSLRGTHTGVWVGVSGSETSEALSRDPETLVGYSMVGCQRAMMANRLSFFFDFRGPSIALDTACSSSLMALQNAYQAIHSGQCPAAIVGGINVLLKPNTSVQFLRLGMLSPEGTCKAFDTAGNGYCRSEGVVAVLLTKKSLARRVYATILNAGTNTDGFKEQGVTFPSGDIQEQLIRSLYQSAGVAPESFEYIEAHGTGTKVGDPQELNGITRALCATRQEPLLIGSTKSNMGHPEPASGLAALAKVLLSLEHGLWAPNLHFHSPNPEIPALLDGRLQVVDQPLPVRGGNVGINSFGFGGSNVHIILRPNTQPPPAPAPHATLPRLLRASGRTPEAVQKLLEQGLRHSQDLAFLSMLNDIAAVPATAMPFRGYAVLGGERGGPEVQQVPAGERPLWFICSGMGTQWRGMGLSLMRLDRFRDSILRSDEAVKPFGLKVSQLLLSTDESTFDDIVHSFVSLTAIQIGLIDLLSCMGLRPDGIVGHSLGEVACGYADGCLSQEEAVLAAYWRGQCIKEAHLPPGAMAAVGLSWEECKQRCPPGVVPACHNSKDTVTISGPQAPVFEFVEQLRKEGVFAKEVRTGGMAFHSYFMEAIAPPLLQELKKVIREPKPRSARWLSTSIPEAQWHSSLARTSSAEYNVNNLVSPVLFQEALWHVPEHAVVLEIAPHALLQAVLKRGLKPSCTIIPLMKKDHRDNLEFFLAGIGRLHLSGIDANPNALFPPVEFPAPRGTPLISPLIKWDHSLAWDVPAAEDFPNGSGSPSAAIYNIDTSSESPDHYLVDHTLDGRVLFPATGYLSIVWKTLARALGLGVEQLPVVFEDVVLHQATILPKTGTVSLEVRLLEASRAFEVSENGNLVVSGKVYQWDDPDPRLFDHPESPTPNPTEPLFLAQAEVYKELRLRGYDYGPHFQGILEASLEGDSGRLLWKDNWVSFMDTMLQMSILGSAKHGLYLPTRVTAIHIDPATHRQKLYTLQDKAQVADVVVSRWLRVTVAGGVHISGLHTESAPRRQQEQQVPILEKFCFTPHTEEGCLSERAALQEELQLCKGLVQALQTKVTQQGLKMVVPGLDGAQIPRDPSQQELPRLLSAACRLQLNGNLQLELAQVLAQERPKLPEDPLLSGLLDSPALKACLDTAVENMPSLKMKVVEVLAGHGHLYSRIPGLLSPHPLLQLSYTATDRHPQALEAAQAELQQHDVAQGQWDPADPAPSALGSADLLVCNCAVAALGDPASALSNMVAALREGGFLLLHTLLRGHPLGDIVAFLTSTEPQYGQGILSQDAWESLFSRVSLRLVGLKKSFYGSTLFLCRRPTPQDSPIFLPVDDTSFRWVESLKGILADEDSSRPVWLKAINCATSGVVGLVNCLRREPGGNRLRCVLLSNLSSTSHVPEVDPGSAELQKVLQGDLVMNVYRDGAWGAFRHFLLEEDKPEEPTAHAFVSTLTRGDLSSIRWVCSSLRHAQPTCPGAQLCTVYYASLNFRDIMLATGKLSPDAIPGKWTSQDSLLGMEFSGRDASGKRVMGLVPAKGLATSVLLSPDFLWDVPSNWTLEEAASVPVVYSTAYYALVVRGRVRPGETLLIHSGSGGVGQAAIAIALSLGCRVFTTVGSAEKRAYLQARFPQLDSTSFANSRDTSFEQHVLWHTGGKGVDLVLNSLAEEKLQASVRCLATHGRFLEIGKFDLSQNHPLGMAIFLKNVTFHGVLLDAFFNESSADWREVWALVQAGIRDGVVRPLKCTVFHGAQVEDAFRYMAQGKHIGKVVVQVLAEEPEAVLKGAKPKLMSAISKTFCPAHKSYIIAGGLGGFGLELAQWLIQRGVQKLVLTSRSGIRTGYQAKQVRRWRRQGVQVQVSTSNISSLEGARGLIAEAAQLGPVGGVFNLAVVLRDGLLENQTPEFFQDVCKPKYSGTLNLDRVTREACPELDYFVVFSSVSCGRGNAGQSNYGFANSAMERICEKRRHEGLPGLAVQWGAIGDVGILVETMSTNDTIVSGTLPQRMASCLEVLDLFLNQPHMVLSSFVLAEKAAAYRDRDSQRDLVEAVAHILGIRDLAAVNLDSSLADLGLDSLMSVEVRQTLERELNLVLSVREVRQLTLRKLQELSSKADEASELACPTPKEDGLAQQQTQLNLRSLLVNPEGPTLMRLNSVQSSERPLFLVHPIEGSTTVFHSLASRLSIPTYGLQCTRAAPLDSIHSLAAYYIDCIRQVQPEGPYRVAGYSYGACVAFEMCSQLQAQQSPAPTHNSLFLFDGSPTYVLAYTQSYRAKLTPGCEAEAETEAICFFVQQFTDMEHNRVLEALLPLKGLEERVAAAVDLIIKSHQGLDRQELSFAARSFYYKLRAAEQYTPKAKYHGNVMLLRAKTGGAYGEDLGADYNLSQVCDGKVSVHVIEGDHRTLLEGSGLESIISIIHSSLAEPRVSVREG
H9c2 protect – cardioprotection against H2O2-induced cell death, primary screen, uHTS, H9c2 cells, ATPLite luminescence; H9c2 cardiomyocytes, H2O2 injury protection, 2 h; AID 588492, 2011; 360,000 compounds, 0.63% hits; protection from H2O2 cell death, % at 20 µM;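 active = compounds giving at least 50% protection of heart cells from peroxide-induced death in the single-dose screen, raw or plate-pattern-corrected value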
Arrestin-AP2 inh – inhibitors of beta-arrestin/AP2 binding, primary screen, biochemical, GPCR trafficking, flow cytometry. beta-arrestin 1 C-terminal peptide binding to AP2 beta2-adaptin appendage (human). FITC-arrestin peptide / GST-AP2 beads; AP2 beta2 appendage carries R879A mutation. inhibition, % at 10 µM. 340,000 compounds, 0.31% hits;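 active = inhibition above a set limit, near 3 SD of compounds lacking own fluorescence, cut at about 54% in these data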
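system = GST-tagged AP2 beta2-adaptin appendage (R879A) on 4 µm glutathione beads | reagent = FITC-labelled arrestin peptide probe, 50 nM final | schedule = compound with beads 12 min RT, then probe 1 h RT | signal = HyperCyt-sampled flow cytometry, FL1 channel, ex 488/em 535 nm | read-out = percent response from loss of bead-bound FITC fluorescence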
Hits are given with their value; n = inactive; x = not tested or not shown.

SMILES	SENP1 inh	GRIN3A LBD mod	hiPSC survival	FAS-TE inh	H9c2 protect	Arrestin-AP2 inh
Cc1ccc(S(=O)(=O)N(C(=O)c2ccncc2)c2ccc(OC(=O)c3ccncc3)c3ccccc23)c(C)c1	n	n	n	n	n	n
Cc1cc(C(=O)N/N=C/c2cc(Br)ccc2OC(=O)c2ccccc2)n[nH]1	n	n	n	n	56	n
O=C(C[C@@H]1CC[C@@H]2[C@H](COC[C@H](O)CN2S(=O)(=O)c2ccccc2)O1)Nc1ccccc1	n	x	x	x	x	x
O=C1N=c2ccccc2=C1c1sc(=S)n(Cc2ccccc2Cl)c1O	n	19.4	n	n	n	n
CN(C)c1ccc(C=C2C(=O)OC(C)(C)OC2=O)cc1	n	n	n	n	n	n
CS(=O)(=O)c1ccc2nc(NC(=O)Nc3ccccc3F)sc2c1	n	n	n	n	n	n
Cc1nc2c(C)cccc2cc1C(=O)N/N=C/c1ccc(C(=O)O)cc1	n	n	n	n	n	n
COc1ccc2o/c(=N\O)c(C(=O)Nc3ccccc3OC)cc2c1	n	n	n	n	n	n
COc1ccc2nc(Nc3nc(CSc4nc5ccccc5[nH]4)cc(=O)[nH]3)nc(C)c2c1	n	n	n	n	70	x
COc1ccc(C2CC(c3cccs3)=NN2C(=O)CSc2nc(=O)n3ccccc3n2)cc1 (stereo not drawn)	n	n	n	n	n	n
CN1OC[C@@H]2CN(S(=O)(=O)c3cccc(C(F)(F)F)c3)[C@H](c3ccc(-c4cccnc4)cc3)C[C@@H]21	n	x	n	n	n	x
O=[N+]([O-])c1nn(-c2ccc3c(c2)OCCO3)n(O)c1=NCc1ccc(F)cc1	n	13	n	n	n	n
CCOc1ccc(NC(=O)Nc2cc(OCC(F)(F)F)cc(OCC(F)(F)F)c2)cc1	n	n	n	n	n	n
COC(=O)c1cccc(S(=O)(=O)N(Cc2ccco2)Cc2cc3cc(OC)ccc3[nH]c2=O)c1	n	n	n	n	78.5	n
O=C(Cn1ccc(C(F)(F)F)n1)NNC(=O)c1ccco1	n	293	n	n	n	n
CC(C)=CCc1c(-c2ccc(O)cc2O)oc2cc3c(c(O)c2c1=O)C=CC(C)(C)O3	x	31	x	x	x	x
CCC(C(=O)NC1CCCC1)n1c(C2CCCC2)nc2ccccc21 (stereo not drawn)	n	x	x	x	x	x
O=C1CCC(C(=O)Nc2cccc(S(=O)(=O)Nc3ccccc3F)c2)=NN1	n	13	n	n	n	n
O=C1c2cccc3cccc(c23)C(c2nc3ccccc3[nH]2)N1C1CC1 (stereo not drawn)	n	x	n	n	x	x
Cc1cc(NC(=O)Nc2cccc(C(F)(F)F)c2)no1	n	589	n	n	n	n
Cc1ccc(CSc2ccc(S(=O)(=O)N3CCOCC3)cn2)cc1	n	n	n	n	n	n
COc1ccc(-c2csc(NC(=O)c3c(OC)cccc3OC)n2)cc1	n	n	n	n	n	n
COCCNC(=O)C1(C)CCN(C(=O)c2nc(C)oc2C)C1 (stereo not drawn)	n	x	n	n	n	x
CCOC(=O)C1(C)CCCN1C(=O)c1cccc2ccccc12 (stereo not drawn)	n	x	n	n	n	x
O=C(c1ccc(S(=O)(=O)Nc2cccc(C(F)(F)F)c2)cc1)N1CCC1	n	16	n	n	n	n
SMILES	SENP1 inh	GRIN3A LBD mod	hiPSC survival	FAS-TE inh	H9c2 protect	Arrestin-AP2 inh
O=[N+]([O-])/C=C/c1cc2ccccc2[nH]1	n	18	n	n	n	n
CCCCCC1CC(CC(=O)NC(=S)Nc2ccc([N+](=O)[O-])cc2)C(=O)O1 (stereo not drawn)	n	15	n	n	n	n
N/C(Cc1ccc([N+](=O)[O-])cc1)=N\OC(=O)c1ccc(Br)cc1	n	n	n	n	n	n
CC(C)(C)c1ccc(OCCC(=O)Nc2cccc(S(=O)(=O)NC3=NCCCCC3)c2)cc1	n	n	n	n	n	n
Cn1c2ccccc2c(=O)c2ccc(C#Cc3ccccn3)cc21	x	n	x	x	x	x
Cc1cc(C(=O)COC(=O)c2ccc(NC(=O)CC#N)cc2)c(C)n1CC(F)(F)F	n	x	n	n	n	x
COC(=O)[C@@H]1C[C@@]2(O)[C@H](O)[C@H](O)[C@H](O)C[C@H]2N1Cc1cc(F)ccc1F	n	11	n	n	n	n
CCN(CC)c1ccc(C=C2C(=O)OC3(CCCC3)OC2=O)cc1	n	23.2	n	n	n	n
Cc1nn(-c2ccc(F)cc2)c2nc(N)c(C#N)c(-c3ccc(O)c(O)c3)c12	n	n	n	n	77	n
COc1ccc(C(=O)N/N=C2/SCC(=O)N2Cc2ccc3c(c2)OCO3)cc1OC	n	11	n	n	n	n
O=C(CCc1nc2ccccc2c(=O)[nH]1)Nc1ccc(F)c([N+](=O)[O-])c1	n	n	n	n	50	n
CCc1ccc(NC(=O)c2ccc(F)c(S(=O)(=O)NCC3COc4ccccc4O3)c2)cc1 (stereo not drawn)	n	16	n	n	n	n
CCc1nc2ccc(C(=O)N(CC)CCN(C)C)cn2c1N(C)C(=O)C1CCCCC1	n	x	n	n	n	x
O=C(NCc1ccccc1)C1c2ccccc2OCC(=O)N1Cc1ccco1 (stereo not drawn)	n	x	n	n	x	x
COCCn1c(=S)[nH]c2cc(C(=O)NC3CCCCC3C)ccc2c1=O (stereo not drawn)	n	x	n	n	n	x
Cc1ccc2[nH]c(C(=O)N/N=C/c3ccccc3O)c(C)c2c1	n	19	n	n	n	n
CN(C)c1ccc(C(C(=O)NCc2ccccc2)N(Cc2ccco2)C(=O)c2snc(C(N)=O)c2N)cc1 (stereo not drawn)	n	n	n	n	78	n
Oc1c(C(c2ccccn2)N2CCCCC2)cc(Cl)c2cccnc12 (stereo not drawn)	n	n	n	n	n	n
COc1ccc(C(=O)Nc2ccc(C(=O)NCCc3ccccc3)cc2)cc1	n	22	n	n	n	n
CCCCNC(=S)Nc1ccc2cn[nH]c2c1	n	21	n	n	n	n
Cc1cc(C)n2c(Nc3ccc4c(c3)OCCO4)c(CCc3ccccc3)nc2n1	n	x	n	n	x	x
O=C1NC(=Nc2ccccc2Cl)S/C1=C\c1cccc([N+](=O)[O-])c1O	58.4	n	n	n	n	n
OC(c1ccccc1)(c1ccccc1)C1CCN(CCCOc2ccc3c(c2)CCCC3)CC1	n	x	n	n	x	x
C#CCOCCOCCOCCNc1nc(N2CCN(C(=O)CCCCCCCCCCNC(=O)[C@H](CCCCN)n3cc(C)nn3)CC2)nc(N2CCN(C(=O)CCCCCCCCCCNC(=O)[C@@H]([C@H](C)O)n3cc(C)nn3)CC2)n1	n	26	n	n	n	n
CCN1C(=O)[C@H]2[C@@H](c3ccc(OC)cc3)N[C@]3(CCCN(Cc4ccc(Br)cc4)C3=O)[C@H]2C1=O	n	x	n	n	n	x
